Data set [1] is described as follows: Inhibition of HGK/MINK/TNIK in human HeLa cells lysate pre incubated for 15 mins followed by ATP acyl phosphate probe addition and measured after 10 mins by LC-MS/MS analysis. The data set is classed as subcellular.
In data set [2] the target is Serine/threonine-protein kinase Nek7 (Homo sapiens, UniProt Q8TDX7). The data set can be described thus: Inhibition of NEK7 in human HeLa cells lysate at 10 uM pre incubated for 15 mins followed by ADP acyl phosphate probe addition and measured after 10 mins by LC-MS/MS analysis relative to control. It counts as subcellular. Particulars: time 25.0 min.
A short description of data set [3]: Inhibition of CDK5/PRKX/PRKY in human HeLa cells lysate at 10 uM pre incubated for 15 mins followed by ADP acyl phosphate probe addition and measured after 10 mins by LC-MS/MS analysis relative to control. Particulars: 25 min, condition cancer. A digest of the protocol:
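KiNativ profiling in HeLa lysate (5 mg/mL total protein). Lysate incubated 15 min with inhibitor at 50, 10, 2, 0.8 or 0 μM. ATP or ADP acylphosphate probe then added (5 μM final) and reacted 10 min. Reaction stopped with urea and analysed by targeted MS, using up to four fragment ions per kinase peptide-probe conjugate. % inhibition taken against untreated lysate. Run in duplicate.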

In a further data set the target is RPS6KA1/RPS6KA2/RPS6KA3 (Homo sapiens, UniProt P51812+Q15349+Q15418). Description: Inhibition of RSK1/RSK2/RSK3 domain 1 in human HeLa cells lysate pre incubated for 15 mins followed by ADP acyl phosphate probe addition and measured after 10 mins by LC-MS/MS analysis. It counts as subcellular.
The nature of data set [4]: Inhibition of MSK1/2 domain 1 in human HeLa cells lysate at 2 uM pre incubated for 15 mins followed by ATP acyl phosphate probe addition and measured after 10 mins by LC-MS/MS analysis relative to control. Particulars: 25 min, condition cancer.
The target in data set [5] is Serine/threonine-protein kinase greatwall (Homo sapiens) (UniProt Q96GX5). The data set can be described thus: Inhibition of MASTL in human HeLa cells lysate at 2 uM pre incubated for 15 mins followed by ATP acyl phosphate probe addition and measured after 10 mins by LC-MS/MS analysis relative to control. It counts as subcellular. Particulars: time 25.0 min.
For data set [6], the target named is Interferon-induced, double-stranded RNA-activated protein kinase (Homo sapiens, UniProt P19525). The data set can be described thus: Inhibition of PKR in human HeLa cells lysate at 2 uM pre incubated for 15 mins followed by ADP acyl phosphate probe addition and measured after 10 mins by LC-MS/MS analysis relative to control. It counts as subcellular. Particulars: time 25.0 min.

The target of data set [7] is Ribosomal protein S6 kinase alpha-3 (Homo sapiens, UniProt P51812). The data set can be described thus: Inhibition of RSK2 domain 2 K2 site in human HeLa cells lysate pre incubated for 15 mins followed by ADP acyl phosphate probe addition and measured after 10 mins by LC-MS/MS analysis. The data set is classed as subcellular.
The target of data set [8] is Phosphatidylinositol 4-kinase beta (Homo sapiens, UniProt Q9UBF8). Description: Inhibition of PIK4CB in human HeLa cells lysate at 50 uM pre incubated for 15 mins followed by ATP acyl phosphate probe addition and measured after 10 mins by LC-MS/MS analysis relative to control. It counts as subcellular. Particulars: time 25.0 min.
Data set [9] has as its target Tyrosine-protein kinase ABL (Homo sapiens, UniProt P00519+P42684). The data set can be described thus: Inhibition of ABL1/2 in human HeLa cells lysate pre incubated for 15 mins followed by ATP acyl phosphate probe addition and measured after 10 mins by LC-MS/MS analysis. It counts as subcellular. The method in brief: (§1)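 HeLa cell lysates (5 mg/mL total protein) were preincubated with inhibitor at 0, 0.8, 2, 10 or 50 μM for 15 min. ATP or ADP acylphosphate probe was then added (5 μM final) for 10 min, and reactions were stopped with urea. Up to four fragment ions per kinase probe-peptide were quantified by targeted MS. % inhibition was taken relative to untreated lysate. Run in duplicate.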

In data set [10] the target is Serine/threonine-protein kinase 24 (Homo sapiens, UniProt Q9Y6E0). Description: Inhibition of MST3 in human HeLa cells lysate at 10 uM pre incubated for 15 mins followed by ATP acyl phosphate probe addition and measured after 10 mins by LC-MS/MS analysis relative to control. It counts as subcellular. Particulars: time 25.0 min.
Data set [11] deals with Tyrosine-protein kinase Fyn (Homo sapiens, UniProt P06241). The data set can be described thus: Inhibition of FYN in human HeLa cells lysate pre incubated for 15 mins followed by ADP acyl phosphate probe addition and measured after 10 mins by LC-MS/MS analysis. It counts as subcellular.
Data set [12] addresses 5'-AMP-activated protein kinase catalytic subunit alpha-1 (Homo sapiens, UniProt Q13131). Description: Inhibition of AMPKalpha1 in human HeLa cells lysate at 50 uM pre incubated for 15 mins followed by ADP acyl phosphate probe addition and measured after 10 mins by LC-MS/MS analysis relative to control. It counts as subcellular. Particulars: time 25.0 min. A digest of the protocol: as §1

Data set [13] concerns the target Cyclin-dependent kinase 11B (Homo sapiens, UniProt P21127). The data set can be described thus: Inhibition of PITSLRE in human HeLa cells lysate pre incubated for 15 mins followed by ATP acyl phosphate probe addition and measured after 10 mins by LC-MS/MS analysis. It counts as subcellular.
Data set [14] concerns the target Mitogen-activated protein kinase kinase kinase 1 (Homo sapiens, UniProt Q13233). Description: Inhibition of MAP3K1 in human HeLa cells lysate at 50 uM pre incubated for 15 mins followed by ADP acyl phosphate probe addition and measured after 10 mins by LC-MS/MS analysis relative to control. It counts as subcellular. Particulars: time 25.0 min.
The target of data set [15] is Interleukin-1 receptor-associated kinase 4 (Homo sapiens, UniProt Q9NWZ3). Description: Inhibition of IRAK4 in human HeLa cells lysate pre incubated for 15 mins followed by ADP acyl phosphate probe addition and measured after 10 mins by LC-MS/MS analysis. It counts as subcellular.
A short description of data set [16]: Inhibition of MST4/YSK1 in human HeLa cells lysate at 2 uM pre incubated for 15 mins followed by ATP acyl phosphate probe addition and measured after 10 mins by LC-MS/MS analysis relative to control. Particulars: 25 min, condition cancer.
The target in data set [17] is 3-phosphoinositide-dependent protein kinase 1 (Homo sapiens, UniProt O15530). The data set can be described thus: Inhibition of PDK1 in human HeLa cells lysate pre incubated for 15 mins followed by ADP acyl phosphate probe addition and measured after 10 mins by LC-MS/MS analysis. The data set is classed as subcellular.
The target in data set [18] is Mitogen-activated protein kinase 14 (Homo sapiens, UniProt Q16539). The data set can be described thus: Inhibition of P38a in human HeLa cells lysate pre incubated for 15 mins followed by ATP acyl phosphate probe addition and measured after 10 mins by LC-MS/MS analysis. The data set is classed as subcellular.
The nature of data set [19]: Toxicity in C57Bl/6 mouse assessed as effect on phosphorus level at 50 mg/kg, ip for 14 days (reference value: 6.8 mg/dl). It counts as organism-based. Particulars: in vivo, 336 h, time 14 day.
The target in data set [20] is 5'-AMP-activated protein kinase catalytic subunit alpha-2 (Homo sapiens, UniProt P54646). The data set can be described thus: Inhibition of AMPKalpha2 in human HeLa cells lysate pre incubated for 15 mins followed by ADP acyl phosphate probe addition and measured after 10 mins by LC-MS/MS analysis. The data set is classed as subcellular. A digest of the protocol:
as §1

Serine/threonine-protein kinase Nek7, sequence (Q8TDX7 whole entry, looked up): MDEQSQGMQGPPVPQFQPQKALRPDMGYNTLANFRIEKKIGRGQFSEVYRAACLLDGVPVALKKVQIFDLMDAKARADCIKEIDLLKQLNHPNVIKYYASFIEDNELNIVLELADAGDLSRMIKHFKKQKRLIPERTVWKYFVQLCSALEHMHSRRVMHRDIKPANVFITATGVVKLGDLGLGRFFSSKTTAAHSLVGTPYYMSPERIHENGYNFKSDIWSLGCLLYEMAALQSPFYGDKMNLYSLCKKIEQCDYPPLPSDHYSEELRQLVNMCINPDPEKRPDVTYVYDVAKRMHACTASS
Mitogen-activated protein kinase 14, sequence (Q16539 whole entry): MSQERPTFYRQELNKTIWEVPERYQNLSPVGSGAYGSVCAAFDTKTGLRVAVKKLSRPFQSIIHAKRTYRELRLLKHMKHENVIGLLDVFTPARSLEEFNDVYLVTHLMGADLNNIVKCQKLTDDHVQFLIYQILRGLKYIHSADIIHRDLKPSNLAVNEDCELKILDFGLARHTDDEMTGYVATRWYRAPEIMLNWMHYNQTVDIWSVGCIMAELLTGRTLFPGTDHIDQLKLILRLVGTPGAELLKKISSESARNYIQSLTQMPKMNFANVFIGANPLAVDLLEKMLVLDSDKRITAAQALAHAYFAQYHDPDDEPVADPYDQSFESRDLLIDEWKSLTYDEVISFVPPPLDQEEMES
Interferon-induced, double-stranded RNA-activated protein kinase, sequence (P19525 whole entry): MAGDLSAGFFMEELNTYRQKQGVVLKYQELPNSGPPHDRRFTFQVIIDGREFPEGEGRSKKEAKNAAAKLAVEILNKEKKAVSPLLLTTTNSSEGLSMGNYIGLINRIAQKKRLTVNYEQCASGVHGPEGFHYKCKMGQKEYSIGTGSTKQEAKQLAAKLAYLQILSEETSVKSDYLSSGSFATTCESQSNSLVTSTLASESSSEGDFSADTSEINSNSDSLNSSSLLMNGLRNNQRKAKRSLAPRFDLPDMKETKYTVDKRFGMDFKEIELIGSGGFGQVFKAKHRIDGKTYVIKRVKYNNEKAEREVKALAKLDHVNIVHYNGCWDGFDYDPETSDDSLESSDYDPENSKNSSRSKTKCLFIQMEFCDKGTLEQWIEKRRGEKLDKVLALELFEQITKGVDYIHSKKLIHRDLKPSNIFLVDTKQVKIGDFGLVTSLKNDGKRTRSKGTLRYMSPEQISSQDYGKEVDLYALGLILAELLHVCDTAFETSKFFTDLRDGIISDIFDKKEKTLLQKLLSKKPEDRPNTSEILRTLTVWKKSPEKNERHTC
Serine/threonine-protein kinase 24, sequence (Q9Y6E0 whole entry, looked up): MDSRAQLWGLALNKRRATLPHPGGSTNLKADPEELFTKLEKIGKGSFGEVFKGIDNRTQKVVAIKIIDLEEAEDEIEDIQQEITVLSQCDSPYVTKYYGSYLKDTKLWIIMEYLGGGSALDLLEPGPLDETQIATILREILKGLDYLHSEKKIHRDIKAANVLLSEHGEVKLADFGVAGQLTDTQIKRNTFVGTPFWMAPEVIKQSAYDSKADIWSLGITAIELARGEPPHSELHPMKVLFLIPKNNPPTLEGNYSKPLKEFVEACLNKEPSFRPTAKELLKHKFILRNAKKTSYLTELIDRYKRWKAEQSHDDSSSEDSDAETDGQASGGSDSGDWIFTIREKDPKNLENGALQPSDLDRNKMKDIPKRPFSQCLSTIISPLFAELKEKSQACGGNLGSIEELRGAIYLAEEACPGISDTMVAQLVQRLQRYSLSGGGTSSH
Cyclin-dependent kinase 11B, sequence (P21127 whole entry): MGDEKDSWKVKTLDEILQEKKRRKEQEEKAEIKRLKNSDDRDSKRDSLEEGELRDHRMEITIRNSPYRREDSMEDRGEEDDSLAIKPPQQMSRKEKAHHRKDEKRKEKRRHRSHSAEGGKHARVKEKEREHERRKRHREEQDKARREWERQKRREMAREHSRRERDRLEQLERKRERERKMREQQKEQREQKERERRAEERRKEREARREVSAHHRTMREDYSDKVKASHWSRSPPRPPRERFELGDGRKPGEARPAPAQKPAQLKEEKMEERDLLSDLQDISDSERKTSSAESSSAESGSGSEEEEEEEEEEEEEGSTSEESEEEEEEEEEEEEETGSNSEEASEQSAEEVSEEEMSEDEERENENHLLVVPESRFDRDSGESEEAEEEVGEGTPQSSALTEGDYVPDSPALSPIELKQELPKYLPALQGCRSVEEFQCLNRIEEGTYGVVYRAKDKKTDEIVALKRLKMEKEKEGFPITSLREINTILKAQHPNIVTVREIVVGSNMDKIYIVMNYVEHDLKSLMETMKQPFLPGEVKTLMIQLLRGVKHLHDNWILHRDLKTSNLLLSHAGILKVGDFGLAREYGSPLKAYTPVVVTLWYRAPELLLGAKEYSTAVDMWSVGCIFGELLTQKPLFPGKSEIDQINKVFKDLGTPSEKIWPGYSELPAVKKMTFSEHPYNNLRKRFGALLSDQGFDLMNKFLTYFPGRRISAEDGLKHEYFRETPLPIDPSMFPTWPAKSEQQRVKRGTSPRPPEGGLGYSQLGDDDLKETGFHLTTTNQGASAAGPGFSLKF
Phosphatidylinositol 4-kinase beta, sequence (Q9UBF8 2-816 limits assumed): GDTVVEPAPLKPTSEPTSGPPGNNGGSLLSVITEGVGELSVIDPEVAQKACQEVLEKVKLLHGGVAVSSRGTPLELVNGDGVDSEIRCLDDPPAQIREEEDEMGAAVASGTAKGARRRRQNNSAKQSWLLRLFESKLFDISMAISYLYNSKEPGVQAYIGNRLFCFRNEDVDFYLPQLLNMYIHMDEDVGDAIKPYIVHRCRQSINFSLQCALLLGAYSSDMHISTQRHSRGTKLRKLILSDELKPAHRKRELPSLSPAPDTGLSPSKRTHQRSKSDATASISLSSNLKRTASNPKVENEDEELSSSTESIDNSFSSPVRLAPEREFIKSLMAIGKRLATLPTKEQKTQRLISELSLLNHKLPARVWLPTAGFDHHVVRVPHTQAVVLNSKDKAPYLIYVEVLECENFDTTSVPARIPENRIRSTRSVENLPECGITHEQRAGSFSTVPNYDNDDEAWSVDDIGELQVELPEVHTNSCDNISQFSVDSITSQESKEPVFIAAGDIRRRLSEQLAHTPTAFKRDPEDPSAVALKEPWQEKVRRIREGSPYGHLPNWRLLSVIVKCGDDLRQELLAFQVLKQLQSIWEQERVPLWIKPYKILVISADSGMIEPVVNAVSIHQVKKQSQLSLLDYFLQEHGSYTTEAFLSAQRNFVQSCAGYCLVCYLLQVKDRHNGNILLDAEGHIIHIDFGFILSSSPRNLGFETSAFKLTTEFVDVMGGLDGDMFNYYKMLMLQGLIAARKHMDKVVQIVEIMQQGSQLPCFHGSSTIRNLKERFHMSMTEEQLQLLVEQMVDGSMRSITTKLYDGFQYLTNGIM
Mitogen-activated protein kinase kinase kinase 1, sequence (Q13233 whole entry): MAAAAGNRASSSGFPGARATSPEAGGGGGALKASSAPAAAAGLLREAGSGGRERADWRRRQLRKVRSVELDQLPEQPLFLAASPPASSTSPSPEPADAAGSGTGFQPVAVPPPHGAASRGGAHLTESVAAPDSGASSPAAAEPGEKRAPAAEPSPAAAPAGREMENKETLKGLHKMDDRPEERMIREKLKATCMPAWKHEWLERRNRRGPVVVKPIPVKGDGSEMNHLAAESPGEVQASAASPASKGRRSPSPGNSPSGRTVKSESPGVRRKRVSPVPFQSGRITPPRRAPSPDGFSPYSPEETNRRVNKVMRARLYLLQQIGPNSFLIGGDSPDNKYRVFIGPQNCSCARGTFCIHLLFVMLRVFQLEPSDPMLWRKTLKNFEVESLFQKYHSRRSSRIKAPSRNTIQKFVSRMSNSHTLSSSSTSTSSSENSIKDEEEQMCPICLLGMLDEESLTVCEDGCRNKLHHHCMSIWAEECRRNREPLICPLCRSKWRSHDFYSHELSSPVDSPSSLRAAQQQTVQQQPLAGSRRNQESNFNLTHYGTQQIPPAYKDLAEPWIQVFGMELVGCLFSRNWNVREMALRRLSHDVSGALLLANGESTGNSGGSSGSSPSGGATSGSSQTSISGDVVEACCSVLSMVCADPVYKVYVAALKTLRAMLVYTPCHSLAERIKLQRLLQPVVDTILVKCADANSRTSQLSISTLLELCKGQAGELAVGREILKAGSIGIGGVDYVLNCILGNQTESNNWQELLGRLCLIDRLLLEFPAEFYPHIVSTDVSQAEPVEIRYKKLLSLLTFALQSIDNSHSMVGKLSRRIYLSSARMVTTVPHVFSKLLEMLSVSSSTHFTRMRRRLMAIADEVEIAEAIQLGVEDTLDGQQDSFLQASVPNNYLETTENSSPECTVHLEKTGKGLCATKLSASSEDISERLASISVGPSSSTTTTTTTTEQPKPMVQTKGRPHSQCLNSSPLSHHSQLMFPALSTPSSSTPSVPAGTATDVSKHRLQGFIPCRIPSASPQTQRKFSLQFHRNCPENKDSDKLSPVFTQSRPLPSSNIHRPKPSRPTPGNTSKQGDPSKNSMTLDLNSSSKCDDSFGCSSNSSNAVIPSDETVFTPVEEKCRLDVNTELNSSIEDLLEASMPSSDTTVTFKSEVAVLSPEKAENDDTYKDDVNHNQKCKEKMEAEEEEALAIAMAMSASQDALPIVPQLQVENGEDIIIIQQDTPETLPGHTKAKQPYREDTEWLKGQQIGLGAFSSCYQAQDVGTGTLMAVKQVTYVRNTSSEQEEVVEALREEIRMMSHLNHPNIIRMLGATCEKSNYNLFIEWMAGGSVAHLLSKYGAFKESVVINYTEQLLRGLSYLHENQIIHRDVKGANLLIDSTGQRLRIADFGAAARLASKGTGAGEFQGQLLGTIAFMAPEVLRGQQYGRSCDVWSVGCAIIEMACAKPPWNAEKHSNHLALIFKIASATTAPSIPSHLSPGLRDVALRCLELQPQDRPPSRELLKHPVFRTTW

The IC50 is the point on the concentration scale where inhibition reaches its midpoint. The low end stands for higher potency, the high end for lower potency. What is called inhibition is the change of the read-out against control, counted positive when it falls. For the compound `CCOc1cc(N2CCC(O)CC2)ccc1Nc1ncc2c(n1)N(C)c1ccccc1C(=O)N2C`, the IC50 is > 50 µM in [1]; > 50 µM against RPS6KA1/RPS6KA2/RPS6KA3; 47 µM in data set [7]; > 50 µM in [9]; > 50 µM in data set [11]; > 50 µM in [13]. Moreover, the IC50 in data set [15], in [17], in data set [18] and in [20] was > 50 µM throughout. Besides, the inhibition in data set [2] was -7.9%; in data set [5], 8.1%; in [6], 8.4%; in data set [8] it was 52.2%; in data set [10], -7.7%; in data set [12], 10.2%. Also, the inhibition in [14] worked out at 14.1%. Besides, the inhibition at 10 µM in [3] is -0.1%. In addition, the inhibition at 2 µM in data set [4] is -4.6%; in [16], -6.9%. In addition, the Activity in data set [19] is 6.4 mg/dL.

These data come from ChEMBL document CHEMBL5661979, “Pharmacological inhibition of BMK1 suppresses tumor growth through promyelocytic leukemia protein” (Cancer Cell, 2010).
